Reference: ChEMBL document CHEMBL4402547, “Synthesis and Pharmacological Characterization of Conformationally Restricted Retigabine Analogues as Novel Neuronal Kv7 Channel Activators” (J Med Chem, 2020)
Activity calls are given as the source filed them. The rule behind the calls is not given here.

Assays:
[1] = biological target: T1, Potassium voltage-gated channel subfamily KQT member 2 (Homo sapiens, UniProt O43526); experiment: Activation of human Kv7.2 expressed in CHO cells assessed as increase in current amplitude at 10 uM measured at holding potential of -40 mV by whole cell patch clamp electrophysiology assay relative to control; type: cell-based
T1 sequence (O43526 whole entry, the tested form may be a part): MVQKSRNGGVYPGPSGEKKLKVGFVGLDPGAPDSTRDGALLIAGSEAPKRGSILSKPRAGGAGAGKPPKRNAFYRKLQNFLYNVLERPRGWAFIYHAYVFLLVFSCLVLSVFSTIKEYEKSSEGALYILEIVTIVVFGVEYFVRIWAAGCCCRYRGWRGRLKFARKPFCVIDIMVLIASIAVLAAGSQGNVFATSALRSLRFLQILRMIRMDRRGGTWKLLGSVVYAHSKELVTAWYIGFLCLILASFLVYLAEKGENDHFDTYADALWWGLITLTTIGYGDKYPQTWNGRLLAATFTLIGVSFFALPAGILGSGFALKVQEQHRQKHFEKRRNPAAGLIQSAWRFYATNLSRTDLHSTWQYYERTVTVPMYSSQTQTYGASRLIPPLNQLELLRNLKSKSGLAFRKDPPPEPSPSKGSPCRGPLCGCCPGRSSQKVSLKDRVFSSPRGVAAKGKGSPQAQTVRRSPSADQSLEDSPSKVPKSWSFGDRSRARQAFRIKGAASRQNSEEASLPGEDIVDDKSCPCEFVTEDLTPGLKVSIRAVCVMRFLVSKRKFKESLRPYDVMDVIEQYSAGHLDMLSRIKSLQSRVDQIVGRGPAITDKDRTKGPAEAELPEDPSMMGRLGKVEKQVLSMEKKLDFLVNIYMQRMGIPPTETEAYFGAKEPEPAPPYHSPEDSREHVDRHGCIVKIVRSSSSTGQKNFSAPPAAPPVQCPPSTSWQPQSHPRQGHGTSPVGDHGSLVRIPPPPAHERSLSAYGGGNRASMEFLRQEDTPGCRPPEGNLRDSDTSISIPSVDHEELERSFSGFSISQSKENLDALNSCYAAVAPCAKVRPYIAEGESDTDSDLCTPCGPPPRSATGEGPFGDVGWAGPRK
Summary of the method: (§1)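 CHO cells transiently co-transfected (Lipofectamine 2000, 4 μg total cDNA, EGFP marker) with human channel cDNA in pcDNA3.1, recorded 24 h later. Whole-cell patch clamp at 20–22°C, 3–5 MΩ pipettes, perfused extracellular solution pH 7.4. Held at −80 mV; 3-s ramps −80 to +20 mV ± 10 μM drug. Current at −40 mV with vs without drug expressed as ratio; ≥3 cells from ≥2 transfections, mean ± SEM.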

[2] = biological target: T1, Potassium voltage-gated channel subfamily KQT member 2; experiment: Activation of human Kv7.2 expressed in CHO cells assessed as increase in current amplitude at 10 uM measured at holding potential of 0 mV by whole cell patch clamp electrophysiology assay relative to control; type: cell-based
Summary of the method: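 Transiently transfected CHO cells expressing human Kv7.2, whole-cell patch clamp at 20–22°C in HEPES-buffered saline pH 7.4. Cells held at −80 mV and ramped −80 to +20 mV over 3 s, before and during 10 μM drug. Ramp current at 0 mV taken as drug/control ratio; mean ± SEM of ≥3 cells, ≥2 transfections.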

[3] = Photostability of compound in pH 7.4 buffer assessed as compound degradation at 100 ug/ml incubated for 4 hrs under natural solar light-irradiation by HPLC analysis relative to control
Summary of the method: (§2)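 DMSO solutions diluted in pH 7.4 buffer, held in 1 cm quartz cells and exposed to natural daylight. Light-shielded controls kept at 37°C in foil. Aliquots drawn at set intervals and parent compound loss measured by UHPLC: C18 column, 0.1% TFA water/acetonitrile gradient, 45°C, detection at 254 nm.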

[4] = Photostability of compound in pH 7.4 buffer assessed as compound degradation at 100 ug/ml incubated for 6 hrs under natural solar light-irradiation by HPLC analysis relative to control; summary of the method: as §2
[5] = Photostability of compound in pH 7.4 buffer assessed as compound degradation at 100 ug/ml incubated for 2 hrs under natural solar light-irradiation by HPLC analysis relative to control; summary of the method: as §2
[6] = tested on: Potassium voltage-gated channel subfamily KQT member 2 (Homo sapiens), O43526 [W236L]; experiment: Activation of human Kv7.2 W236L mutant expressed in CHO cells assessed as channel current amplitude at 10 uM measured at holding potential of -40 mV by whole cell patch clamp electrophysiology assay; type: cell-based; summary of the method: as §1
Sequence of Potassium voltage-gated channel subfamily KQT member 2 (Homo sapiens), O43526 [W236L] (O43526 whole entry W236L): as the sequence (O43526 whole entry, the tested form may be a part) above, with W236L counted along it

[7] = tested on: Potassium voltage-gated channel subfamily KQT member 2 (Homo sapiens), O43526 [F168L]; experiment: Activation of ICA-insensitive human Kv7.2 F168L mutant expressed in CHO cells assessed as increase in channel current amplitude at 10 uM measured at holding potential of -40 mV by whole cell patch clamp electrophysiology assay; type: cell-based; summary of the method: as §1
Sequence of Potassium voltage-gated channel subfamily KQT member 2 (Homo sapiens), O43526 [F168L] (O43526 whole entry F168L): as the sequence (O43526 whole entry, the tested form may be a part) above, with F168L counted along it

| Compound | Activity [1] | Activity [2] | other results |
| --- | --- | --- | --- |
| O=S(=O)(Nc1ccc2c(c1)CCN2Cc1ccc(F)cc1)N1CCCCCC1 | inactive | inactive | – |
| O=S(=O)(Nc1ccc2c(c1)CCN2Cc1ccc(C(F)(F)F)cc1C(F)(F)F)C1CCCCC1 | inactive | inactive | – |
| O=C(Cc1ccc(Cl)cc1)N1CCc2cc(NS(=O)(=O)C3CCCCC3)ccc21 | inactive | inactive | – |
| CCCCCCC(=O)Nc1ccc2c(c1)CCC/C2=C/c1ccc(C(F)(F)F)cc1 | inactive | inactive | – |
| CCOC(=O)Nc1ccc2c(c1)CCN2Cc1ccc(F)cc1 | inactive | inactive | – |
| O=S(=O)(Nc1ccc2c(c1)CCN2Cc1ccc(F)cc1)c1ccccc1 | inactive | inactive | – |
| O=C(Nc1ccc2c(c1)CCN2Cc1ccc(F)cc1)NC1CCCCC1 | inactive | inactive | – |
| O=S(=O)(Nc1ccc2c(c1)CCN2Cc1ccc(C(F)(F)F)cc1)C1CCCCC1 | inactive | inactive | – |
| O=S(=O)(Nc1ccc2c(ccn2Cc2ccc(C(F)(F)F)cc2)c1)C1CCCCC1 | inactive | inactive | – |
| CC1CC(C)CN(S(=O)(=O)Nc2ccc3c(c2)CCN3Cc2ccc(F)cc2)C1 (stereo unspecified) | inactive | inactive | – |
| CC(C)(C)CNC(=N)Nc1ccc2c(c1)CCN2Cc1ccc(F)cc1 | inactive | inactive | – |
| CCCCCCC(=O)Nc1ccc2c(ccn2Cc2ccc(O)cc2)c1 | inactive | inactive | – |
| CCCCCCC(=O)Nc1ccc2c(c1)CCCC2Cc1ccc(C(F)(F)F)cc1 (racemic) | inactive | inactive | – |
| CC(C)CS(=O)(=O)Nc1ccc2c(c1)CCN2Cc1ccc(F)cc1 | inactive | inactive | – |
| O=S(=O)(CCC1CCCCC1)Nc1ccc2c(ccn2Cc2ccc(F)cc2)c1 | inactive | inactive | – |
| CCCCCCC(=O)Nc1ccc2c(c1)CCC/C2=C\c1ccc(C(F)(F)F)cc1 | inactive | inactive | – |
| CC(C)[C@H]1CC[C@H](C)C[C@@H]1OC(=O)Nc1ccc2c(c1)CCN2Cc1ccc(F)cc1 | inactive | inactive | – |
| CCCCCCCCCCCCCCCC(=O)Nc1ccc2c(ccn2Cc2ccc(C(F)(F)F)cc2)c1 | inactive | inactive | – |
| O=S(=O)(Nc1ccc2c(ccn2Cc2ccc(F)cc2)c1)C1CCCCC1 | inactive | Active | Drug degradation [3]: 15.8%; Drug degradation [4]: 23.1%; Drug degradation [5]: 6.46% |
| O=C(Nc1ccc2c(c1)CCN2Cc1ccc(F)cc1)C1CCCCC1 | inactive | inactive | – |

| Compound | Activity [1] | Activity [2] | other results |
| --- | --- | --- | --- |
| CCCCS(=O)(=O)Nc1ccc2c(c1)CCN2Cc1ccc(F)cc1 | inactive | inactive | – |
| CCCCCCS(=O)(=O)Nc1ccc2c(c1)CCN2Cc1ccc(F)cc1 | inactive | inactive | – |
| O=[N+]([O-])c1cc(Br)ccc1CN1CCc2cc(NS(=O)(=O)C3CCCCC3)ccc21 | inactive | Active | – |
| CCOC(=O)Nc1ccc(NCc2ccc(F)cc2)nc1N | Active | Active | – |
| O=S(=O)(Nc1ccc2c(c1)CCN2Cc1ccc(F)c(F)c1)C1CCCCC1 | inactive | inactive | – |
| CCCCN(C)CC(=O)Nc1ccc2c(ccn2Cc2ccc(C(F)(F)F)cc2)c1 | inactive | inactive | – |
| CCCCCCC(=O)Nc1ccc2c(ccn2Cc2ccc(OCOC)cc2)c1 | inactive | inactive | – |
| O=S(=O)(Nc1ccc2c(c1)CCN2Cc1ccc(F)cc1F)C1CCCCC1 | inactive | Active | Drug degradation [3]: 81.7%; Drug degradation [4]: > 99%; Drug degradation [5]: 33.5% |
| O=C(c1ccc(F)cc1)N1CCc2cc(NS(=O)(=O)C3CCCCC3)ccc21 | inactive | inactive | – |
| COc1ccc(CN2CCc3cc(NS(=O)(=O)C4CCCCC4)ccc32)cc1 | inactive | Active | Drug degradation [3]: 84.7%; Drug degradation [4]: > 99%; Drug degradation [5]: 37.5% |
| CCCCNCC(=O)Nc1ccc2c(ccn2Cc2ccc(C(F)(F)F)cc2)c1 | inactive | inactive | – |
| O=S(=O)(Nc1ccc2c(c1)CCN2CCc1ccc(F)cc1)C1CCCCC1 | inactive | inactive | – |
| COc1ccc(CN2c3ccc(NS(=O)(=O)C4CCCCC4)cc3CC2C)cc1 (racemic) | inactive | inactive | – |
| CC1(C)[C@@H]2CC[C@@]1(CS(=O)(=O)Nc1ccc3c(c1)CCN3Cc1ccc(F)cc1)C(=O)C2 | inactive | inactive | – |
| CC(=O)Nc1ccc2c(c1)CCN2Cc1ccc(F)cc1 | inactive | inactive | – |
| COc1ccc(Cn2ccc3cc(NS(=O)(=O)C4CCCCC4)ccc32)cc1 | inactive | inactive | – |
| O=C(Nc1ccc(Cl)nc1)c1ccc(F)c(F)c1 | Active | Active | Activity [6]: Active; Activity [7]: inactive |
| CC(C)(C)CNC(=O)Nc1ccc2c(c1)CCN2Cc1ccc(F)cc1 | inactive | inactive | – |
| CC1(C)[C@H]2CC[C@]1(CS(=O)(=O)Nc1ccc3c(c1)CCN3Cc1ccc(F)cc1)C(=O)C2 | inactive | inactive | – |
| O=C(CC1CCCCC1)Nc1ccc2c(c1)CCN2Cc1ccc(F)cc1 | inactive | inactive | – |
